Arbovirus anti: antivirals against arbovirus infection, primary screen, cell-based, full library, 10K replicate subset; arbovirus infection cell-based antiviral screen; inhibition, % at 10 µM; 0.37% of 200,000 active; in the data active = inhibition above about 30%
CHOP inh: inhibitors of CHOP promoter induction, primary screen, cell-based, unfolded protein response, luciferase reporter; inhibition, % at 10 µM; CHO-K1 CHOP-promoter luciferase, tunicamycin-induced, 15-18 h; 3.8% of 220,000 active;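 active = compounds that reduced the stress-induced luciferase reporter signal by more than about 70% of percent inhibition, limit read from the data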
Lmaj promast: Leishmania major promastigote growth inhibition, primary screen; Leishmania major promastigotes, resazurin fluorescence viability; inhibition, % at 10 µM; 9% of 200,000 active;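 also: promastigotes grown with compound for 44 hours at 28 °C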
PKD1 kinase inh: inhibitors of human PKD1 kinase, biochemical, fluorescence polarization; PKD1 kinase fluorescence polarization assay; inhibition, % (test concentration not listed); 0.056% of 200,000 active
Target sequence (Q15139 whole entry, looked up): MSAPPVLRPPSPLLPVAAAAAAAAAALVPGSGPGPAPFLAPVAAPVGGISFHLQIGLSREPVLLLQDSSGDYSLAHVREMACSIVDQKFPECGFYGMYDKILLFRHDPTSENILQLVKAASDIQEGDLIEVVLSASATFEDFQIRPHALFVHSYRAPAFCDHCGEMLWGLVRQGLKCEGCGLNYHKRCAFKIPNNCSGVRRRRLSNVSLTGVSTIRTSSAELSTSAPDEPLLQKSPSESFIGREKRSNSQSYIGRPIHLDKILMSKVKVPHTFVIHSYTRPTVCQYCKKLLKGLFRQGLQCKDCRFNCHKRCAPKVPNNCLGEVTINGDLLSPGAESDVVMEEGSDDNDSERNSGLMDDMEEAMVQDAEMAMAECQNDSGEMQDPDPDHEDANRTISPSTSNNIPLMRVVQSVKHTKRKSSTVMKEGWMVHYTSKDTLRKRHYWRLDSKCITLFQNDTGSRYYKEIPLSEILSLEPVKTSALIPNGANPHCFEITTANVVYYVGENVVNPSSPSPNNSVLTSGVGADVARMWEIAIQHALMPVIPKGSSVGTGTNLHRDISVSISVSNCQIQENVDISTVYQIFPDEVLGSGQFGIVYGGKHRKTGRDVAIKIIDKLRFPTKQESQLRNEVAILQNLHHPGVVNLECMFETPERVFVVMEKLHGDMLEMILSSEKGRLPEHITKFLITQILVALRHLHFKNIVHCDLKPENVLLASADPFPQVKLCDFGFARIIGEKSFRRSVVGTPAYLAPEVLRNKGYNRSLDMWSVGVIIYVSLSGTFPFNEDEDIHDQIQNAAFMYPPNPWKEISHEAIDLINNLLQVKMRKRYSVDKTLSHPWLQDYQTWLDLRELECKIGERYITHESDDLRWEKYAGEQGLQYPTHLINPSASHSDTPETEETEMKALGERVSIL
Wee1 stabilizer: Wee1 degradation inhibitors, primary screen, cell-based, HeLa, Wee1K328M-luciferase, luminescence | Wee1-like protein kinase (Homo sapiens), P30291 | HeLa Luc-Wee1K328M stability; 100% = proteasome inhibitor MG132 effect | reporter increase, % at 5 µM | 1.2% of 220,000 active | AID 1321, 2008;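 active = activation above the mean of all tested compounds plus 3 SD, set per screening run, cut at about 8.8% in these data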;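 also: cells exposed to compound for 20 h before luminescence read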
Rad51 HR inh: human RAD51 strand exchange inhibitors, primary screen, biochemical, fluorescence; DNA repair protein RAD51 homolog 1 (Homo sapiens), Q06609; hRad51 DNA strand exchange, fluorescence dequenching; inhibition, % at 10 µM; 0.085% of 200,000 active; AID 1385, 2008;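 active = inhibition above 40% at the single screening dose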
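Material: Human Rad51 nucleoprotein filaments preassembled on unlabelled ssDNA | Also added: Labelled 47-mer dsDNA for strand exchange | Dosing: Single dose, 10 µM final compound | Schedule: 30-min compound preincubation and 15-min exchange, both room temperature | Technique: Fluorescence dequenching at 485/520 nm | Measure: Percent inhibition relative to plate controls and blanks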
Large screens that a line does not name were inactive. This is a sample that favours compounds with a hit; in the whole collection about 12% have one here. Rule as the data show it, unless noted: active = inhibition above about 50%; inactive = the rest.

O=C1c2ccc(-c3ccc4c(c3)C(=O)N(CCO)C4=O)cc2C(=O)N1CCO	none (no result: Arbovirus anti, Lmaj promast, PKD1 kinase inh)
Cc1ncc([N+](=O)[O-])n1Cc1cccc(F)c1	Lmaj promast 85
O=C(c1cc([N+](=O)[O-])ccc1N1CCCCC1)N1CCc2ccccc21	none
COc1ccc(Oc2ccccc2C=O)cc1	none
O=C(NC1=NCCS1)c1cccc2ccccc12	none
CC(=O)c1cccc(CN2CCC(CO)(CCCc3ccccc3)CC2)c1	Lmaj promast 79
COc1ccc(NC(=O)Nc2cc(C)ccc2OC(F)F)c(OC)c1	Lmaj promast 67
CC(=O)N(CCCN(C)C)Cc1ccccn1	none (no result: Arbovirus anti, Lmaj promast, PKD1 kinase inh)
O=C(Oc1ccccc1)c1ccc2c(c1)C(=O)N(Cc1ccncc1)C2=O	none (no result: Arbovirus anti, Lmaj promast, PKD1 kinase inh, Rad51 HR inh)
COc1ccc(OCCOCC(O)CN2CCOCC2)cc1 (configuration not stated)	none
O=C(COC(=O)c1cc(C(F)(F)F)cc(C(F)(F)F)c1)NCc1ccc(Cl)cc1	CHOP inh 73, Lmaj promast 50
O=C(c1ccc(N2CCCCCC2)c([N+](=O)[O-])c1)N1CCc2ccccc21	Lmaj promast 89
CCCCCn1c(N2CCC(Cc3ccccc3)CC2)nc2c1c(=O)[nH]c(=O)n2C	Lmaj promast 99 (no result: CHOP inh)
Cc1nnsc1-c1nnc(SCC(=O)c2ccccc2)n1C1CC1	none (no result: Arbovirus anti, Lmaj promast, PKD1 kinase inh)
CC1CC(C)CN(CCOCCSc2ccc(Cl)cc2)C1 (configuration not stated)	Lmaj promast 91
O=C(Nc1ccccn1)c1ccc(S(=O)(=O)c2ccc(Cl)cc2)cc1	Lmaj promast 76 (no result: Rad51 HR inh)
COC(=O)c1cc(NC(=O)Nc2cccc(Cl)c2)ccc1Cl	CHOP inh 95, Lmaj promast 71
CN(C)c1nnc(-c2ccc(Cl)cc2)o1	none
Cc1nc2c(C(=O)NCCC(C)C)c[nH]n2c(=O)c1Cl	Arbovirus anti 36 (no result: Rad51 HR inh)
C#CC1CCCCC1NC(=O)Nc1cnccc1C(F)(F)F (configuration not stated)	none (no result: Arbovirus anti, Lmaj promast, PKD1 kinase inh)
COCCNC(=S)NC(=O)CC12CC3CC(CC(C3)C1)C2	Lmaj promast 88 (no result: Rad51 HR inh)
CC(C)C(=O)NC(c1ccco1)c1ccc2cccnc2c1O (configuration not stated)	Lmaj promast 100 (no result: CHOP inh)
Cc1c(NC(=O)CN2CCN(c3ccc(O)cc3)CC2)c(=O)n(-c2ccccc2)n1C	none
COc1cccc(/C=N/NC(=O)c2cc(C34CC5CC(CC(C5)C3)C4)[nH]n2)c1	Lmaj promast 89
CCc1ccccc1NC(=O)CSc1nc2n[nH]c(C)c2c(=N)n1-c1ccc(OC)cc1	none
CC(C)C(NC(=O)c1ccccc1)C(=O)NCCc1ccccc1 (configuration not stated)	none
CC(=O)OCCCN1c2ccccc2Nc2nnc(-c3ccccc3)cc21	Wee1 stabilizer 9.1
CCN1CCN(CCOc2cccc(Cl)c2Cl)CC1	Lmaj promast 86
CN(C1=C(N2CCCCC2)C(=O)c2ccccc2C1=O)c1ccccc1	CHOP inh 71, Lmaj promast 65
CCn1c(NCc2ccccc2NS(=O)(=O)c2ccc(C)cc2)nc2ccccc21	Lmaj promast 72
Cc1c(/C=N/NC(=O)CNc2ccccc2)c2ccccn2c1C(=O)c1ccc(Cl)cc1	none
CCN1CCN(c2cc(C)c3cc(NC(=S)N4CCOCC4)ccc3n2)CC1	none
COc1ccc(C(=O)CC(c2ccccc2)S(=O)(=O)c2ccc(C)cc2)cc1 (configuration not stated)	none
Fc1ccccc1OCCCN1CCOCC1	Lmaj promast 51
Fc1ccc(-c2nc(-c3cccs3)[nH]c2-c2ccc(F)cc2)cc1	CHOP inh 74, Lmaj promast 99
COc1ccc(F)c(CN2CCC(CO)(Cc3cccc(C(F)(F)F)c3)CC2)c1	Lmaj promast 84
Cc1cccc(NC(=O)C2C3CCC4C(CCC32)C4(Cl)Cl)c1 (configuration not stated)	CHOP inh 76
O=C(c1ccc(N2CCOCC2)cc1[N+](=O)[O-])N1CCOCC1	none
CCS(=O)(=O)N1Cc2ccccc2CC1C(=O)Nc1nc(C)cs1 (configuration not stated)	none
Cc1ccc(S(=O)(=O)NCc2ccncc2)cc1	none (no result: CHOP inh)
O=C(O)COCC(=O)NC1CCN(Cc2ccccc2)CC1	none (no result: Arbovirus anti, Lmaj promast, PKD1 kinase inh)
Cc1ccc(S(=O)(=O)c2nnn(-c3cccc(F)c3)c2N)cc1	none
CCc1c(C)c(C#N)c2nc3ccccc3n2c1Cl	CHOP inh 110, Lmaj promast 101
CC(Oc1cc(Cl)ccc1Cl)C(=O)N/N=C\c1ccnn1C (configuration not stated)	none
COc1ccc(NC(=O)NCc2ccc3c(c2)OCO3)cc1	none
Cc1ccc(C(=O)c2sc(Nc3ccccc3)c(C#N)c2N)cc1	Lmaj promast 74
O=C(CC(c1ccccc1)c1ccccc1)Nc1ccc(Cl)cn1	CHOP inh 78
OC(CNCc1ccc(-c2ccccc2)cc1)c1ccccc1 (configuration not stated)	Lmaj promast 99
COc1ccc(N2CC(C(=O)N/N=C/c3cc([N+](=O)[O-])ccc3O)CC2=O)cc1 (configuration not stated)	none
CC(=O)c1cccc(NC(=S)NC(=O)CC(C)(C)C)c1	none
CN1CCC(CO)(Cc2ccccc2)CC1	none
CCN(CC)c1ccc(/C=C2\C(=O)c3ccc(C(=O)O)cc3C2=O)cc1	none
COc1cc(/C=C2/C(=O)N(c3ccc([N+](=O)[O-])cc3)N=C2N2CCOCC2)ccc1O	Wee1 stabilizer 8.9 (no result: Arbovirus anti, Lmaj promast, PKD1 kinase inh)
CC(C)CC(=O)NC(c1cccs1)c1ccc2cccnc2c1O (configuration not stated)	CHOP inh 79, Lmaj promast 100
Cc1ccc(NC(=O)c2ccccc2)cc1OC(=O)c1ccccc1	none
O=C(O)c1ccc(-c2nc(-c3ccccc3)c(-c3ccccc3)[nH]2)cc1	Lmaj promast 89
O=C(OCCN(C1=NS(=O)(=O)c2ccccc21)c1ccccc1Cl)c1ccc(Cl)cc1	Wee1 stabilizer 9.7
CCCCN(C)CCCNC(=O)c1cc(=O)[nH]c2ccc(S(=O)(=O)N3CCCCC3C)cc12 (configuration not stated)	none
CCc1ccc(N2C(=O)c3cc(N4CCOCC4)c([N+](=O)[O-])cc3C2=O)cc1	none
Cc1onc(-c2ccccc2)c1C(=O)Nc1ccc(S(=O)(=O)NC(C)(C)C)cc1	none
c1ccc2c(c1)oc1c(NCCN3CCOCC3)ncnc12	none
